In brackets after ≈: the same amount, converted by molar mass.
What was measured:
[1] = Tmax in brain of mice at the oral dose of 50 mg/kg; format: ADME, organism-based; set-up: dose 50 mg/kg, route oral; conditions: mouse
[2] = Tmax in kidney of mice at the oral dose of 50 mg/kg; format: ADME, organism-based; set-up: dose 50 mg/kg, route oral; conditions: mouse
[3] = Tmax in liver of mice at the oral dose of 50 mg/kg; format: ADME, organism-based; set-up: dose 50 mg/kg, route oral; conditions: mouse
[4] = Tmax in lungs of mice at the oral dose of 50 mg/kg; format: ADME, organism-based, Lung; set-up: dose 50 mg/kg, route oral; conditions: mouse
[5] = Tmax in spleen of mice at the oral dose of 50 mg/kg; format: ADME, organism-based; set-up: dose 50 mg/kg, route oral; conditions: mouse
[6] = system: Mus musculus; experiment: T2 in kidney of mice at the oral dose of 50 mg/kg; format: ADME, organism-based; set-up: dose 50 mg/kg, route oral; conditions: in vivo
[7] = system: Mus musculus; experiment: T2 in liver of mice at the oral dose of 50 mg/kg; format: ADME, organism-based; set-up: dose 50 mg/kg, route oral; conditions: in vivo
[8] = system: Mus musculus; experiment: T2 in lungs of mice at the oral dose of 50 mg/kg; format: ADME, organism-based, Lung; set-up: dose 50 mg/kg, route oral; conditions: in vivo
[9] = Cmax in spleen of mice at the oral dose of 50 mg/kg; format: ADME, organism-based; set-up: dose 50 mg/kg, route oral; conditions: mouse
[10] = system: Mus musculus; experiment: C2 in kidney of mice at the oral dose of 50 mg/kg; format: ADME, organism-based; set-up: dose 50 mg/kg, route oral; conditions: in vivo
[11] = system: Mus musculus; experiment: C2 in liver of mice at the oral dose of 50 mg/kg; format: ADME, organism-based; set-up: dose 50 mg/kg, route oral; conditions: in vivo
[12] = system: Mus musculus; experiment: C2 in lungs of mice at the oral dose of 50 mg/kg; format: ADME, organism-based, Lung; set-up: dose 50 mg/kg, route oral; conditions: in vivo
[13] = system: Mus musculus; experiment: C2 in spleen of mice at the oral dose of 50 mg/kg; format: ADME, organism-based; set-up: dose 50 mg/kg, route oral; conditions: in vivo
[14] = Cmax in kidney of mice at the oral dose of 50 mg/kg; format: ADME, organism-based; set-up: dose 50 mg/kg, route oral; conditions: mouse
[15] = Cmax in liver of mice at the oral dose of 50 mg/kg; format: ADME, organism-based; set-up: dose 50 mg/kg, route oral; conditions: mouse
[16] = Cmax in lungs of mice at the oral dose of 50 mg/kg; format: ADME, organism-based, Lung; set-up: dose 50 mg/kg, route oral; conditions: mouse
[17] = system: Escherichia coli; experiment: Antibacterial activity against Escherichia coli ATCC […]; format: functional
Procedure, shortened: (§1)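 MICs were determined by broth microdilution following NCCLS guidelines. The test panel includes erythromycin-susceptible strains and erythromycin-resistant strains with constitutive or inducible MLSB phenotypes or with efflux resistance.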

[18] = system: Enterococcus faecalis; experiment: Antibacterial activity against Enterococcus faecalis ATCC 29212; format: functional; procedure, shortened: as §1
[19] = system: Haemophilus influenzae; experiment: Antibacterial activity against Haemophilus influenzae ATCC 49247; format: functional; procedure, shortened: as §1
[20] = system: Streptococcus pneumoniae; experiment: Antibacterial activity against Streptococcus pneumoniae PSCB-0541; format: functional; procedure, shortened: as §1
[21] = system: Staphylococcus aureus; experiment: Antibacterial activity against Staphylococcus aureus ATCC 13709; format: functional; procedure, shortened: as §1
[22] = system: Staphylococcus aureus; experiment: Antibacterial activity against Staphylococcus aureus PSCB-0330; format: functional; procedure, shortened: as §1
[23] = system: Streptococcus pyogenes; experiment: Antibacterial activity against Streptococcus pyogenes PSCB-0543; format: functional; procedure, shortened: as §1
[24] = system: Streptococcus pyogenes; experiment: Antibacterial activity against Streptococcus pyogenes PSCB-0545; format: functional; procedure, shortened: as §1
[25] = system: Staphylococcus aureus; experiment: Antibacterial activity against Staphylococcus aureus PSCB-0331; format: functional; procedure, shortened: as §1
[26] = system: Staphylococcus aureus; experiment: Antibacterial activity against Staphylococcus aureus PSCB-0538; format: functional; procedure, shortened: as §1
[27] = system: Mus musculus; experiment: T2 in spleen of mice at the oral dose of 50 mg/kg; format: ADME, organism-based; set-up: dose 50 mg/kg, route oral; conditions: in vivo

- Tmax [1]: 0 h
- Tmax [2]: 2 h
- Tmax [3]: 2 h
- Tmax [4]: 2 h
- Tmax [5]: 30 min
- T2 [6]: 4 h
- T2 [7]: 4 h
- T2 [8]: 0.5 h
- Cmax [9]: 7970 ng/g
- C2 [10]: 4.58 µg/g
- C2 [11]: 24.43 µg/g
- C2 [12]: 10.24 µg/g
- C2 [13]: 7 µg/g
- Cmax [14]: 14300 ng/g
- Cmax [15]: 33300 ng/g
- Cmax [16]: 10400 ng/g
- MIC [17]: 128 µg/mL (≈ 158 µM)
- MIC [18]: 1 µg/mL (≈ 1.23 µM)
- MIC [19]: 4 µg/mL (≈ 4.93 µM)
- MIC [20]: 2 µg/mL (≈ 2.46 µM)
- MIC [21]: 0.25 µg/mL (≈ 0.308 µM)
- MIC [22]: 128 µg/mL (≈ 158 µM)
- MIC [23]: 0.5 µg/mL (≈ 0.616 µM)
- MIC [24]: 0.5 µg/mL (≈ 0.616 µM)
- MIC [25]: 0.5 µg/mL (≈ 0.616 µM)
- MIC [26]: 0.25 µg/mL (≈ 0.308 µM)
- T2 [27]: 2 h
SMILES: CC[C@H]1OC(=O)C[C@@H](O)[C@H](C)[C@@H](OC2OC(C)C(O)C(N(C)C)C2O)[C@@H](C/C=C/C(C)=O)C[C@@H](C)C(=O)/C=C/C(C)=C/[C@@H]1COC1OC(C)C(O)C(OC)C1OC (some centres not stated)
